Measurements reported in ChEMBL document CHEMBL1649409, “One-pot microwave assisted synthesis under green chemistry conditions, antioxidant screening, and cytotoxicity assessments of benzimidazole Schiff bases and pyrimido[1,2-a]benzimidazol-3(4H)-ones” (Eur J Med Chem, 2011).
Activity calls are given as the source filed them. No cut-off for these calls is given here.

Key:
Glycine max [1] = assay: Inhibition of soybean LOX at 0.1 mM
In short: (§1)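 Soybean lipoxygenase solution (1/9×10^-4 w/v in saline) incubated at RT with sodium linoleate and compound in DMSO. Conversion to 13-hydroperoxylinoleic acid recorded at 234 nm against a standard inhibitor. At least triplicate, averaged.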

[2] = test system: Radical scavenging activity; assay: Antioxidant activity assessed as DPPH radical scavenging activity at 0.05 mM after 60 mins; assay type: functional
In short: (§2)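 DPPH (0.05 mM in absolute ethanol) mixed with an equal volume of compound in DMSO (final 0.05 mM). Shaken vigorously, left 20 or 60 min, absorbance read at 517 nm. Percent activity calculated; three replicates averaged.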

[3] = test system: Radical scavenging activity; assay: Antioxidant activity assessed as DPPH radical scavenging activity at 0.05 mM after 20 mins; assay type: functional; in short: as §2
Glycine max [4] = assay: Inhibition of soybean LOX at 0.01 mM; in short: as §1
[5] = Antioxidant activity assessed as protection against […]-induced linoleic acid lipid peroxidation 0.01 mM; assay type: functional
In short: (§3)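 Linoleic acid sodium salt (16 mM solution) in 0.05 M phosphate buffer, pH 7.4, prethermostated at 37 °C. Oxidation started at 37 °C under air with 40 mM AAPH solution, with compound aliquots in DMSO present. Blanks carry the same DMSO level. Conjugated diene hydroperoxide formation followed by absorbance increase at 234 nm. At least triplicate, averaged.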

[6] = Antioxidant activity assessed as protection against […]-induced linoleic acid lipid peroxidation 0.1 mM; assay type: functional; in short: as §3
[7] = Cytotoxicity against human lung fibroblast assessed as cell viability at 0.16 mM after 24 hrs by MTT assay; assay type: cell-based; conditions: human lung fibroblasts, read-out: Activity
In short: (§4)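 Human lung fibroblasts, passage 19, grown in DMEM with 10% FBS, penicillin and streptomycin at 37 °C, 5% CO2. Seeded at 3×10^4 cells/mL and allowed to adhere 24 h. Exposed 24 h to compounds in DMSO (≤1% final), 1–50 µg/mL. After washing, MTT (5 mg/mL in PBS) added for 4–6 h at 37 °C. Formazan dissolved in isopropanol, read at 570 nm. At least three measurements.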

[8] = Cytotoxicity against human lung fibroblast assessed as cell viability at 50 ug/ml after 24 hrs by MTT assay; assay type: cell-based; conditions: human lung fibroblasts, read-out: Activity; in short: as §4
[9] = Cytotoxicity against human lung fibroblast assessed as cell viability at 0.04 mM after 24 hrs by MTT assay; assay type: cell-based; conditions: 40 µM; in short: as §4
[10] = Cytotoxicity against human lung fibroblast assessed as cell viability at 0.02 mM after 24 hrs by MTT assay; assay type: cell-based; conditions: 20 µM; in short: as §4
[11] = Cytotoxicity against human lung fibroblast assessed as cell viability at 0.03 to 0.037 mM after 24 hrs by MTT assay; assay type: cell-based; conditions: human lung fibroblasts, in the assay text read “0.003 to 0.037 mM” for “0.03 to 0.037 mM”, read-out: Activity; in short: as §4
[12] = Cytotoxicity against human lung fibroblast assessed as cell viability at 0.17 mM after 24 hrs by MTT assay; assay type: cell-based; conditions: human lung fibroblasts, read-out: Activity; in short: as §4

Row | inhibition (Glycine max [1]) | inhibition (Glycine max [4]) | Structure (SMILES) | inhibition [2] | inhibition [3] | inhibition [5] | inhibition [6] | viability at 24 h, 160 µM [7] | viability at 24 h, 50 ug/ml [8] | Activity [9] | Activity [10] | viability at 24 h, up to 37 µM [11] | viability at 24 h, 170 µM [12]
1 | 84% | 40% | CC(Cc1ccc(O)c(O)c1)C(C)Cc1ccc(O)c(O)c1 (stereo not drawn) | 83% | 81% |  |  |  |  |  |  |  | 
2 | inactive | inactive | C/C(=N\c1nc2ccccc2[nH]1)c1cccc(Br)c1 | 6% | inactive | 65% | 97% |  |  |  |  |  | 
3 |  |  | Cc1cc(C(C)(C)C)c(O)c(C(C)(C)C)c1 | 60% | 31% |  |  |  |  |  |  |  | 
4 | inactive | inactive | C/C(=N\c1nc2ccccc2[nH]1)c1ccccc1 | 5% | 0.3% | 18% | 67% |  |  |  |  |  | 
5 | 40% | inactive | Cc1ccc(C2=Nc3nc4ccccc4n3C(C)(c3ccc(C)cc3)C2=O)cc1 (stereo not drawn) | inactive | inactive | 8% | 80% |  |  |  |  |  | 
6 | 18% | inactive | C/C(=N\c1nc2ccccc2[nH]1)c1ccc(Br)cc1 | 4% | inactive | 22% | 50% | 73.6% |  |  |  |  | 
7 | inactive | inactive | COc1cccc(C2=Nc3nc4ccccc4n3C(C)(c3cccc(OC)c3)C2=O)c1 (stereo not drawn) | 2% | 3% | 3% | 100% |  | 63% | Non-toxic |  |  | 
8 | inactive | inactive | C/C(=N\c1nc2ccccc2[nH]1)c1ccc(C)cc1 | 8% | inactive | 47% | 84% |  |  |  |  |  | 
9 | 85% | 62% | C/C(=N\c1nc2ccccc2[nH]1)c1ccc(Cl)cc1 | 4% | 3% |  | 26% |  |  |  |  |  | 
10 | 12% | inactive | CC1(c2cccc(Br)c2)C(=O)C(c2cccc(Br)c2)=Nc2nc3ccccc3n21 (stereo not drawn) | 3% | inactive | 51% |  |  |  |  |  |  | 
11 | 100% | 49% | CC1(c2ccccc2)C(=O)C(c2ccccc2)=Nc2nc3ccccc3n21 (stereo not drawn) | 1% | 2% | 11% | 100% |  |  |  |  |  | 
12 | 19% | inactive | Cc1cccc(C2=Nc3nc4ccccc4n3C(C)(c3cccc(C)c3)C2=O)c1 (stereo not drawn) | 5% | 4% | 35% | 84% |  |  |  |  |  | 
13 |  |  | Cc1c(C)c2c(c(C)c1O)CCC(C)(C(=O)O)O2 (stereo not drawn) |  |  |  | 63% |  |  |  |  |  | 
14 | inactive | inactive | CC1(c2ccc(Cl)cc2)C(=O)C(c2ccc(Cl)cc2)=Nc2nc3ccccc3n21 (stereo not drawn) | 2% | 2% | 33% | 97% |  | 37% |  | Non-toxic |  | 
15 | 42% | inactive | COc1cccc(/C(C)=N/c2nc3ccccc3[nH]2)c1 | inactive | inactive | 69% | 100% |  |  |  |  |  | 
16 | 65% | 22% | COc1ccc(/C(C)=N/c2nc3ccccc3[nH]2)cc1 | 3% | 4% | 12% | 68% |  |  |  |  | 56% | 
17 | 61% | 51% | CC1(c2ccc(Br)cc2)C(=O)C(c2ccc(Br)cc2)=Nc2nc3ccccc3n21 (stereo not drawn) | 2% | 3% | 9% | 78% |  |  |  |  |  | 
18 | 8% | inactive | C/C(=N\c1nc2ccccc2[nH]1)c1cccc(C)c1 | inactive | inactive | 63% | 77% |  |  |  |  |  | 
19 | 98% | 18% | C/C(=N\c1nc2ccccc2[nH]1)c1ccc2ccccc2c1 | 7% | 5% | 26% | 97% |  |  |  |  |  | 62.5%
